Source: article PMC4716659 (European journal of medicinal chemistry, 2015)
Values after ≈ are worked out from the molar mass of the structure shown.

How the values were obtained:
S. aureus NRS1 (VISA) [1] = assay: MIC, broth microdilution; format: cell-based, Staphylococcus aureus; conditions: NRS1 (VISA)
MRSA USA300 = assay: Time-kill analysis; format: cell-based, Staphylococcus aureus; conditions: MRSA USA300, 3 × MIC, 37 °C
How it was run: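 Late-log-phase cells diluted to ~1 × 10^8 CFU/mL in MHB and exposed to test compound or vancomycin in triplicate at 37 °C. 20 μL samples taken at 0, 2, 4, 6, 8, 10, 12 and 24 h, serially diluted in PBS, and plated on TSA. Plates incubated 18–20 h at 37 °C, then viable CFU/mL counted. Data given as mean ± standard deviation.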

S. aureus NRS19 (VISA) [2] = assay: MBC, plating onto TSA; format: cell-based, Staphylococcus aureus; conditions: NRS19 (VISA)
[3] = test system: S. aureus ATCC 43300 (MRSA); assay: MBC, plating onto TSA; format: cell-based, Staphylococcus aureus; conditions: ATCC 43300 (MRSA)
S. aureus USA300 (MRSA) [4] = assay: MBC, plating onto TSA; format: cell-based, Staphylococcus aureus; conditions: USA300 (MRSA)
S. aureus NRS37 (VISA) [5] = assay: MBC, plating onto TSA; format: cell-based, Staphylococcus aureus; conditions: NRS37 (VISA)
S. aureus NRS119 (MRSA) [6] = assay: MBC, plating onto TSA; format: cell-based, Staphylococcus aureus; conditions: NRS119 (MRSA)
S. aureus NRS194 (MRSA) [7] = assay: MBC, plating onto TSA; format: cell-based, Staphylococcus aureus; conditions: NRS194 (MRSA)
S. aureus NRS107 (MRSA) [8] = assay: MIC, broth microdilution; format: cell-based, Staphylococcus aureus; conditions: NRS107 (MRSA)
S. aureus VRS5 (VRSA) [9] = assay: MBC, plating onto TSA; format: cell-based, Staphylococcus aureus; conditions: VRS5 (VRSA)
S. aureus USA300 (MRSA) [10] = assay: MIC, broth microdilution; format: cell-based, Staphylococcus aureus; conditions: USA300 (MRSA)
S. aureus VRS1 (VRSA) [11] = assay: MBC, plating onto TSA; format: cell-based, Staphylococcus aureus; conditions: VRS1 (VRSA)
S. aureus VRS5 (VRSA) [12] = assay: MIC, broth microdilution; format: cell-based, Staphylococcus aureus; conditions: VRS5 (VRSA)
S. aureus USA500 (MRSA) [13] = assay: MIC, broth microdilution; format: cell-based, Staphylococcus aureus; conditions: USA500 (MRSA)
S. aureus NRS194 (MRSA) [14] = assay: MIC, broth microdilution; format: cell-based, Staphylococcus aureus; conditions: NRS194 (MRSA)
[15] = Microsomal stability analysis
S. aureus NRS1 (VISA) [16] = assay: MBC, plating onto TSA; format: cell-based, Staphylococcus aureus; conditions: NRS1 (VISA)
S. aureus NRS19 (VISA) [17] = assay: MIC, broth microdilution; format: cell-based, Staphylococcus aureus; conditions: NRS19 (VISA)
S. aureus NRS37 (VISA) [18] = assay: MIC, broth microdilution; format: cell-based, Staphylococcus aureus; conditions: NRS37 (VISA)
S. aureus VRS4 (VRSA) [19] = assay: MIC, broth microdilution; format: cell-based, Staphylococcus aureus; conditions: VRS4 (VRSA)
S. aureus USA 400 (MRSA) [20] = assay: MBC, plating onto TSA; format: cell-based, Staphylococcus aureus; conditions: USA 400 (MRSA)
S. aureus VRS4 (VRSA) [21] = assay: MBC, plating onto TSA; format: cell-based, Staphylococcus aureus; conditions: VRS4 (VRSA)
S. aureus USA500 (MRSA) [22] = assay: MBC, plating onto TSA; format: cell-based, Staphylococcus aureus; conditions: USA500 (MRSA)
S. aureus USA 400 (MRSA) [23] = assay: MIC, broth microdilution; format: cell-based, Staphylococcus aureus; conditions: USA 400 (MRSA)
S. aureus NRS107 (MRSA) [24] = assay: MBC, plating onto TSA; format: cell-based, Staphylococcus aureus; conditions: NRS107 (MRSA)
S. aureus NRS119 (MRSA) [25] = assay: MIC, broth microdilution; format: cell-based, Staphylococcus aureus; conditions: NRS119 (MRSA)
S. aureus VRS1 (VRSA) [26] = assay: MIC, broth microdilution; format: cell-based, Staphylococcus aureus; conditions: VRS1 (VRSA)
[27] = test system: methicillin-resistant Staphylococcus aureus (MRSA) ATCC 43300; assay: MIC, broth microdilution; format: cell-based; conditions: MRSA ATCC 43300
[28] = human liver microsomes, with NADPH
[29] = Staphylococcus aureus, ATCC43300|MRSA

## [H]/N=C(/N)NN=C(C)c1sc(-c2ccc(C#CCCCC)cc2)nc1C [compound 5, (Z)-2-(1-(2-(4-(Hex-1-yn-1-yl)phenyl)-4-methylthiazol-5-yl)ethylidene) hydrazinecarboximidamide]
S. aureus NRS1 (VISA) [1]
  MIC: 0.7 µg/mL (≈ 1.98 µM)
MRSA USA300
  time to completely eradicate MRSA growth: ≤ 4 h
S. aureus NRS19 (VISA) [2]
  MBC: 1.4 µg/mL (≈ 3.96 µM)
[3]
  MBC: 1.4 µg/mL (≈ 3.96 µM)
S. aureus USA300 (MRSA) [4]
  MBC: 1.4 µg/mL (≈ 3.96 µM)
S. aureus NRS37 (VISA) [5]
  MBC: 1.4 µg/mL (≈ 3.96 µM)
S. aureus NRS119 (MRSA) [6]
  MBC: 1.4 µg/mL (≈ 3.96 µM)
S. aureus NRS194 (MRSA) [7]
  MBC: 1.4 µg/mL (≈ 3.96 µM)
S. aureus NRS107 (MRSA) [8]
  MIC: 1.4 µg/mL (≈ 3.96 µM)
S. aureus VRS5 (VRSA) [9]
  MBC: 2.8 µg/mL (≈ 7.92 µM)
S. aureus USA300 (MRSA) [10]
  MIC: 1.4 µg/mL (≈ 3.96 µM)
S. aureus VRS1 (VRSA) [11]
  MBC: 1.4 µg/mL (≈ 3.96 µM)
S. aureus VRS5 (VRSA) [12]
  MIC: 2.8 µg/mL (≈ 7.92 µM)
S. aureus USA500 (MRSA) [13]
  MIC: 1.4 µg/mL (≈ 3.96 µM)
S. aureus NRS194 (MRSA) [14]
  MIC: 1.4 µg/mL (≈ 3.96 µM)
[15]; [28]
  NADPH-dependent CLint: 3.7 µL/min/mg
  NADPH-dependent T1/2: >4 h
[15]; human liver microsomes, without NADPH
  NADPH-free T1/2: >4 h
[15]; pooled human liver microsomes
  half-life: exceeds 4 hours
S. aureus NRS1 (VISA) [16]
  MBC: 0.7 µg/mL (≈ 1.98 µM)
S. aureus NRS19 (VISA) [17]
  MIC: 1.4 µg/mL (≈ 3.96 µM)
S. aureus NRS37 (VISA) [18]
  MIC: 1.4 µg/mL (≈ 3.96 µM)
S. aureus VRS4 (VRSA) [19]
  MIC: 1.4 µg/mL (≈ 3.96 µM)
S. aureus USA 400 (MRSA) [20]
  MBC: 1.4 µg/mL (≈ 3.96 µM)
S. aureus VRS4 (VRSA) [21]
  MBC: 2.8 µg/mL (≈ 7.92 µM)
S. aureus USA500 (MRSA) [22]
  MBC: 1.4 µg/mL (≈ 3.96 µM)
S. aureus USA 400 (MRSA) [23]
  MIC: 1.4 µg/mL (≈ 3.96 µM)
S. aureus NRS107 (MRSA) [24]
  MBC: 1.4 µg/mL (≈ 3.96 µM)
S. aureus NRS119 (MRSA) [25]
  MIC: 1.4 µg/mL (≈ 3.96 µM)
S. aureus VRS1 (VRSA) [26]
  MIC: 1.4 µg/mL (≈ 3.96 µM)
[27]
  MIC: 1.4 µg/mL (≈ 3.96 µM)

## CCCCc1ccc(-c2nc(C)c(C(=O)NNC(=N)N)s2)cc1 [compound 11, 2-(2-(4-Butylphenyl)-4-methylthiazole-5-carbonyl)hydrazinecarboximidamide]
[27]; [29]
  MIC: > 42.4 µg/mL

## [H]/N=C(\N)NN=C(C)c1sc(-c2ccc(N)cc2)nc1C [compound 19, (E)-2-(1-(4-Methyl-2-(4-aminophenyl)thiazol-5-yl)ethylidene) hydrazinecarboximidamide]
[27]
  MIC: >36.9 µg/mL

## CCCCc1ccc(-c2nc(C)c(C(=O)NC[C@@H](O)CO)s2)cc1 [compound 12, (R)-2-(4-Butylphenyl)-N-(2,3-dihydroxypropyl)-4methylthiazole-5-carboxamide]
[27]; [29]
  MIC: 44.5 µg/mL (≈ 128 µM)
